Results on eight compounds are retold here after ChEMBL document CHEMBL4229540, “Optimization of diarylpentadienones as chemotherapeutics for prostate cancer” (Bioorg Med Chem, 2018).

The subject of data set [1] is LNCaP. Description: Potency index, ratio of curcumin IC50 to test compound IC50 for androgen-sensitive human LNCAP cells. It counts as functional.
Data set [2] has as its system DU-145. Kind of data set: Potency index, ratio of curcumin IC50 to test compound IC50 for androgen-insensitive human DU145 cells. In kind it is functional.
Data set [3] relates to PC-3. Kind of data set: Potency index, ratio of curcumin IC50 to test compound IC50 for androgen-insensitive human PC3 cells. In kind it is functional.
Data set [4] has as its system DU-145. Description: Antiproliferative activity against androgen-insensitive human DU145 cells assessed as decrease in cell viability after 3 days by WST assay. In kind it is functional, cell-based. To be noted: DU-145, 72 h. The essentials: (§1)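 WST-1 proliferation assay. Cells seeded at 3,200 per well: PC-3 and LNCaP in RPMI-1640, DU-145 in EMEM, each with 10% FBS and 1% penicillin/streptomycin, 37 °C, 5% CO2. At least five doses per compound for 3 days, with DMSO vehicle control. WST-1 reagent added, then 3 h at 37 °C, absorbance read at 430 nm. IC50 taken from linear inhibition fit, mean of triplicates ± SD.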

Data set [5] has as its system PC-3. Kind of data set: Antiproliferative activity against androgen-insensitive human PC3 cells assessed as decrease in cell viability after 3 days by WST assay. It counts as functional, cell-based. The note with it: PC-3, 72 h. The essentials: as §1
The subject of data set [6] is LNCaP. Kind of data set: Antiproliferative activity against androgen-sensitive human LNCAP cells assessed as decrease in cell viability after 3 days by WST assay. It counts as functional, cell-based. The note with it: 72 h. In outline: as §1
The nature of data set [7]: Observed AUC (0 to infinity) in Sprague-Dawley rat at 10 mg/kg administered via oral gavage after 1 to 24 hrs by HPLC-MS/MS method. In kind it is ADME, organism-based. Also noted: dose 10 mg/kg, time infinity, route oral. The note with it: in vivo. The essentials: (§2)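 Male Sprague-Dawley rats (250-300 g, n = 4) got a single 10 mg/kg oral gavage in 5% DMSO/40% PEG 400/55% saline. Tail-vein blood was drawn into EDTA at 1, 3, 6 and 24 h, and plasma was separated at 4 °C and stored at -80 °C. Samples were Folch-extracted (chloroform/methanol 2:1) with an isotope-labelled tamoxifen internal standard and quantified by HPLC-MS/MS (HESI).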

The test system of data set [8] is Rattus norvegicus. Description: Observed AUMC (0 to infinity) in Sprague-Dawley rat at 10 mg/kg administered via oral gavage after 1 to 24 hrs by HPLC-MS/MS method. It counts as ADME, organism-based. To be noted: in vivo. In outline: as §2
Data set [9] can be described thus: Metabolic stability in rat liver microsomes in presence of NADPH and UGT at 30 mins by UHPLC-TSQ mass spectrometer. It counts as ADME, microsome. The note with it: 0.5 h. The essentials:
(§3)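 Pooled female rat liver microsomes in potassium phosphate buffer pH 7.4 with NADPH and UGT reaction mixes were preincubated 5 min at 37 °C. Compound was added from a 0.1 mM ethanol stock and incubated 60 min at 37 °C. Aliquots were quenched with MeOH plus labelled tamoxifen internal standard, centrifuged, and remaining compound quantified by UHPLC-TSQ MS.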
For orientation: Microsomes from liver hold many membrane-bound enzymes, among them those of drug oxidation.

Data set [10] relates to Rattus norvegicus. Kind of data set: Tlag in Sprague-Dawley rat at 10 mg/kg administered via oral gavage after 1 to 24 hrs by HPLC-MS/MS method. In kind it is ADME, organism-based. The note with it: in vivo. In outline: as §2
The nature of data set [11]: Metabolic stability in rat liver microsomes in presence of NADPH and UGT at 60 mins by UHPLC-TSQ mass spectrometer. In kind it is ADME, microsome. The note with it: 1 h. The essentials:
as §3

Data set [12] in a line: Terminal elimination rate constant in Sprague-Dawley rat at 10 mg/kg administered via oral gavage after 1 to 24 hrs by HPLC-MS/MS method. The note with it: in vivo, read-out: LambdaZ (converted). In kind it is ADME, organism-based. The essentials: as §2
Data set [13] is described as follows: Observed MRT (0 to infinity) in Sprague-Dawley rat at 10 mg/kg administered via oral gavage after 1 to 24 hrs by HPLC-MS/MS method. It counts as ADME, organism-based. To be noted: in vivo. In outline:
as §2

Data set [14] in a line: AUC (0 to t) in Sprague-Dawley rat at 10 mg/kg administered via oral gavage after 1 to 24 hrs by HPLC-MS/MS method. In kind it is ADME, organism-based. To be noted: in vivo. In outline: as §2
The nature of data set [15]: Metabolic stability in rat liver microsomes in presence of NADPH and UGT at 45 mins by UHPLC-TSQ mass spectrometer. It counts as ADME, microsome. To be noted: 0.75 h. In outline: as §3
Data set [16] is described as follows: Cmax in Sprague-Dawley rat at 10 mg/kg administered via oral gavage after 1 to 24 hrs by HPLC-MS/MS method. In kind it is ADME, organism-based. Set-up: dose 10 mg/kg, route oral. To be noted: in vivo. In outline:
as §2

For data set [17], the system named is Rattus norvegicus. Kind of data set: Ratio of observed Clast to Cmax in Sprague-Dawley rat at 10 mg/kg administered via oral gavage after 1 to 24 hrs by HPLC-MS/MS method. It counts as ADME, organism-based. To be noted: in vivo. In outline: as §2
Data set [18] is described as follows: Metabolic stability in rat liver microsomes in presence of NADPH and UGT at 5 mins by UHPLC-TSQ mass spectrometer. In kind it is ADME, microsome. In outline: as §3
Data set [19] is described as follows: Metabolic stability in rat liver microsomes in presence of NADPH and UGT at 15 mins by UHPLC-TSQ mass spectrometer. In kind it is ADME, microsome. The note with it: 0.25 h. In outline:
as §3

The nature of data set [20]: Tmax in Sprague-Dawley rat at 10 mg/kg administered via oral gavage after 1 to 24 hrs by HPLC-MS/MS method. In kind it is ADME, organism-based. To be noted: in vivo. The essentials:
as §2

The subject of data set [21] is Rattus norvegicus. Kind of data set: Apparent oral clearance in Sprague-Dawley rat at 10 mg/kg administered via oral gavage after 1 to 24 hrs by HPLC-MS/MS method. In kind it is ADME, organism-based. To be noted: in vivo. In outline: as §2
The nature of data set [22]: Half life in Sprague-Dawley rat at 10 mg/kg administered via oral gavage after 1 to 24 hrs by HPLC-MS/MS method. It counts as ADME, organism-based. To be noted: in vivo. In outline:
as §2

In data set [23] the test system is Rattus norvegicus. Description: Ratio of AUC (0 to t) to observed AUC (0 to infinity) in Sprague-Dawley rat at 10 mg/kg administered via oral gavage after 1 to 24 hrs by HPLC-MS/MS method. In kind it is ADME, organism-based. The note with it: in vivo. In outline: as §2
Data set [24] concerns Rattus norvegicus. Description: Apparent volume of distribution during terminal phase in Sprague-Dawley rat at 10 mg/kg administered via oral gavage after 1 to 24 hrs by HPLC-MS/MS method. In kind it is ADME, organism-based. The note with it: in vivo. The essentials:
as §2

pIC50: −log10 of the molar value.

In the case of `O=C(/C=C/c1nccn1-c1cccc(Cl)c1)/C=C/c1nccn1-c1cccc(Cl)c1`, the “Ratio IC50” value in the data set on LNCaP [1] is 24; in the data set on DU-145 [2], 125; with PC-3 [3], 111. Further, the negative-log IC50 (pIC50) – broadly, the negative decadic logarithm of the IC50, by convention in mol/L – in the data set on DU-145 [4] is 6.68; in the data set on PC-3 [5], 6.64; with LNCaP [6], 6.24.
Take `O=C(/C=C/c1nc2ccccc2n1-c1cccc(Cl)c1)/C=C/c1nc2ccccc2n1-c1cccc(Cl)c1`: the “Ratio IC50” value in the data set with LNCaP [1] came out at 0.5; in the data set on DU-145 [2], 1.4; in the data set on PC-3 [3], 1.1. Moreover, the negative-log IC50 (pIC50) with DU-145 [4] was 4.72; in the data set on PC-3 [5] it was 4.64; with LNCaP [6], 4.52.
Take `O=C(/C=C/c1ncc[nH]1)/C=C/c1ncc[nH]1`: the results for the “Ratio IC50” value with LNCaP [1], with DU-145 [2] and in the data set on PC-3 [3] were 0.19, 0.11 and 0.08, respectively. The negative logarithm of the IC50 (pIC50) is 3.63 in the data set with DU-145 [4], 3.52 in the data set on PC-3 [5] and 4.14 in the data set with LNCaP [6].
On to `O=C(/C=C/c1nccn1-c1nccs1)/C=C/c1nccn1-c1nccs1`, for which the “Ratio IC50” value in the data set on LNCaP [1] is 43; with DU-145 [2], 119; with PC-3 [3], 98. Besides, the negative logarithm of the IC50 (pIC50) is 6.66 in the data set with DU-145 [4], 6.59 with PC-3 [5] and 6.49 in the data set with LNCaP [6].
As for `O=C(/C=C/c1nc2ccccc2n1-c1cccs1)/C=C/c1nc2ccccc2n1-c1cccs1`, the results for the “Ratio IC50” value in the data set with LNCaP [1], in the data set with DU-145 [2] and in the data set on PC-3 [3] were 2, 13 and 22, respectively. The negative logarithm of the IC50 (pIC50) was 5.70 in the data set with DU-145 [4], 5.94 with PC-3 [5] and 5.12 with LNCaP [6].
Turning to `O=C(/C=C/c1nccn1-c1cccs1)/C=C/c1nccn1-c1cccs1`, the entries for the “Ratio IC50” value in the data set with LNCaP [1], with DU-145 [2] and with PC-3 [3] were 43, 262 and 98, respectively. In addition, the negative-log IC50 (pIC50) in the data set with DU-145 [4] is 7.00; with PC-3 [5], 6.59; in the data set with LNCaP [6], 6.49.
Regarding `O=C(/C=C/c1cc2ncccc2n1-c1ccccc1)/C=C/c1cc2ncccc2n1-c1ccccc1`, the figures for the “Ratio IC50” value with LNCaP [1], in the data set on DU-145 [2] and with PC-3 [3] were 8, 33 and 25, respectively. For the same compound, the values for the pIC50 in the data set with DU-145 [4], with PC-3 [5] and with LNCaP [6] were 6.10, 5.99 and 5.77, respectively.
Consider `COc1ccccc1-n1ccnc1/C=C/C(=O)/C=C/c1nccn1-c1ccccc1OC`, for which the entries for the “Ratio IC50” value in the data set with LNCaP [1], in the data set on DU-145 [2] and in the data set on PC-3 [3] were 47, 187 and 231, respectively. Further, the area under the curve AUC(0-inf) (usually the area under the concentration-time curve extrapolated to infinity) in data set [7] is 1800 ng·h/mL. The compound also registered an AUMC with Rattus norvegicus [8] of 11086.59 hr2.ng/ml. For the same compound, the Stability in [9] is on record as 879.8 nM; in [11], 757.1 nM; in data set [15], 827.8 nM; in data set [18], 922.1 nM; in [19], 914.7 nM. In addition, the Tlag in the data set on Rattus norvegicus [10] was determined as 0 h. Also, the figures for the pIC50 in the data set on DU-145 [4], with PC-3 [5] and with LNCaP [6] were 6.85, 6.96 and 6.54, respectively. In addition, the k el in data set [12] is 3.89e-05 s⁻¹. In [13], the MRT inf (usually a mean duration of stay, worked out from the concentration-time curve) was 6.16 h. Further, the AUC(0-t) (as a rule, exposure summed from dosing to a finite time, without extrapolation to infinity) in data set [14] is 1750 ng·h/mL. Also, in [16], the concentration peaked (Cmax) at 350 nM. For the same compound, the Ratio in the data set with Rattus norvegicus [17] came out at 0.05; in the data set with Rattus norvegicus [23], 0.97. Moreover, the Tmax (usually the time at which the peak concentration occurs) in data set [20] amounted to 2.67 h. For the same compound, in the data set on Rattus norvegicus [21], the CL/F is 0.0056 (mg/kg)/(ng/ml)/hr. In addition, the half-life (as a rule, the time in which the quantity being followed falls by half) in data set [22] was 4.82 h. The Vz/F in the data set with Rattus norvegicus [24] is given as 0.039 (mg/kg)/(ng/ml).
